# Most compounds without a hit are left out; they make up all but 1.7% or so of the library.
# APOBEC3G inh: APOBEC3G DNA deaminase inhibitors, primary screen, biochemical, fluorescence, single-stranded DNA substrate, uHTS; DNA dC->dU-editing enzyme APOBEC-3G (Homo sapiens), Q9HC16; recombinant A3G, ssDNA deamination FAM/TAMRA fluorescence; inhibition, % at 20 µM; actives 0.28% (n = 330,000); AID 493012, 2011;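 active = inhibition of at least 40% at 20 µM, with no more than 30% in the related APOBEC3A deaminase screen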
# Target sequence (Q9HC16 whole entry, looked up): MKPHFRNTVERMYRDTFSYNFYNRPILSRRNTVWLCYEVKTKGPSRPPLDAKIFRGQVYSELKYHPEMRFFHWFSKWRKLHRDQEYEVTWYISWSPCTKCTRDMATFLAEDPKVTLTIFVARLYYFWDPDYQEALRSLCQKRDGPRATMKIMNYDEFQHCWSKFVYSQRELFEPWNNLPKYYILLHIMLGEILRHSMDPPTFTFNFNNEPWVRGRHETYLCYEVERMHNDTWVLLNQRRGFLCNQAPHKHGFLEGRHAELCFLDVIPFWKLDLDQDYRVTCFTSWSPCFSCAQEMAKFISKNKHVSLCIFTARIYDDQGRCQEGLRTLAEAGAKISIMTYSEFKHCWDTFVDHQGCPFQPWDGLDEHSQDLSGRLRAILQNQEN
# CAL PDZ FP-1: untagged CAL PDZ binding inhibitors, primary screen, biochemical, fluorescence polarization, HTS | purified CAL PDZ, TMR-peptide fluorescence polarization, 1 h | inhibition, % at 24.9 µM | actives 0.92% (n = 300,000) | AID 602252, 2012 | Golgi-associated PDZ and coiled-coil motif-containing protein (Homo sapiens), Q9HD26;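 active = mean inhibition of at least 30% with at least half of replicates also reaching 30%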
# CAL PDZ FP-2: CAL PDZ peptide-binding inhibitors, primary screen, biochemical, fluorescence polarization, Cer-tagged CAL PDZ, HTS; Golgi-associated PDZ and coiled-coil motif-containing protein (Homo sapiens), Q9HD26; actives 0.02% (n = 330,000); purified CAL PDZ, TMR-peptide fluorescence polarization, 1 h; inhibition, % at 20 µM;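 active = highest replicate inhibition of at least 40%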
#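 Read-out basis: mP drop reported as inhibition | Assay system: Tagged CAL PDZ protein CerCALP, purified | Benchmarks: Unlabelled peptide for full inhibition, DMSO wells as neutral | Schedule: 1 h incubation at room temperature before polarization reading | Buffer or medium: Sodium phosphate/NaCl buffer pH 7.4 with TCEP, IgG, Thesit | Doses: Single point, 20 µM | Measured by: Fluorescence polarization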
# A3A deaminase: APOBEC3A ssDNA deaminase inhibitors, primary screen, selectivity assay for APOBEC3G inhibitor project, biochemical, FAM/TAMRA oligo cleavage fluorescence | recombinant A3A, FAM/TAMRA ssDNA deamination fluorescence | inhibition, % at 20 µM | actives 0.41% (n = 330,000);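 active = at least 40% inhibition at 20 µM here, with at most 30% in a related deaminase screen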
# Target sequence (P31941 whole entry, looked up): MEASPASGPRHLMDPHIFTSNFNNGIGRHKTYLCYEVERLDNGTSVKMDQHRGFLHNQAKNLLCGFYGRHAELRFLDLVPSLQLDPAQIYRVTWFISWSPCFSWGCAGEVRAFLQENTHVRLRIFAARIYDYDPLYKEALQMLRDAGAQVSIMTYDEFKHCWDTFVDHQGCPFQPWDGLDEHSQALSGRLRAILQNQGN
# Keap1-Nrf2 PPI: Keap1-Nrf2 protein-protein interaction inhibitors, primary screen, biochemical, fluorescence polarization, single point | Kelch-like ECH-associated protein 1 (Homo sapiens), Q14145 | Keap1 Kelch-Nrf2 peptide fluorescence polarization, 1536-well | inhibition, % at 9.4 µM | actives 0.15% (n = 340,000) | AID 504523, 2011; in the data active = inhibition above about 12%;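 note: human Keap1 Kelch domain with fluorescein labeled Nrf2 9mer peptide probe; higher means more block of Keap1 binding to Nrf2 peptide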
# C-LANA FP: inhibitors of KSHV C-LANA binding to DNA, primary screen, biochemical, fluorescence polarization, FAM-LBS DNA, MBP-C-LANA, single point; inhibition, % at 9 µM; actives 0.078% (n = 340,000); AID 504423, 2011;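 active = highest replicate inhibition at or above 60% at 9 µM, even if other replicates fall short; inactive = all replicates below 60% inhibition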
# A3A conf: APOBEC3A deaminase inhibitors, retest, confirmation, selectivity assay for APOBEC3G inhibitor project, biochemical, single concentration, fluorescence readout; shares compounds with A3A deaminase; recombinant A3A, ssDNA deaminase UDG fluorescence assay; inhibition, % at 20 µM; actives 63% (n = 1,400); AID 493151, 2011;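 active = inhibition reaching a set limit, 80% of the first screen's cutoff, at 20 µM in any replicate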
# UDG ctr A3A: E. coli UDG inhibitors, confirmation, counter-screen for APOBEC3A inhibitor project, biochemical, single concentration, fluorescence, FAM/TAMRA oligo. shares compounds with A3A deaminase. UDG counterscreen, FAM/TAMRA uracil oligo fluorescence. inhibition, % at 20 µM. 1,000 tested, under 10 active. AID 504714, 2011; call rule not given here
# Hits are given with their value; - = inactive; . = not tested or not shown.
SMILES,APOBEC3G inh,CAL PDZ FP-1,CAL PDZ FP-2,A3A deaminase,Keap1-Nrf2 PPI,C-LANA FP,A3A conf,UDG ctr A3A
COc1ccccc1-n1cc2c([N+](=O)[O-])cc([N+](=O)[O-])cc2n1,-,-,-,-,-,-,.,.
Cc1ccccc1Oc1ncnc2sccc12,-,.,-,-,-,-,.,.
COCCCNC(=O)c1ccccc1Oc1ccccc1,-,-,-,-,-,-,.,.
O=C1/C(=C/c2ccco2)SC(=S)N1C1CCS(=O)(=O)C1 (centres undefined),-,-,-,47,-,-,52,.
Cn1c(SCC(=O)NCc2ccccc2)nnc1-c1ccc(NC(=O)CCc2ccccc2)cc1,-,-,-,58,-,-,51,-
O=C(Cc1ccc(S(=O)(=O)N2CCOCC2)s1)Nc1ccc2c(c1)CCC2,-,-,-,-,-,-,.,.
Cc1ccc(S(=O)(=O)N2CCN(C(=O)CNC(=O)c3ccc(Cl)cc3)CC2)cc1,-,.,-,-,-,-,.,.
CCCn1c(=O)c2sccc2n2c(CCCC(=O)NCc3cccnc3)nnc12,-,-,-,-,-,-,.,.
O=C(COC(=O)c1nc(Cl)c(Cl)c(Cl)c1Cl)c1ccc[nH]1,-,-,-,45,-,-,-,.
CCC(=O)Nc1cccc(-c2nnc(SCC(=O)NCc3ccco3)n2C)c1,-,-,-,46,-,-,68,-
O=c1[nH]ncc2c3ccccc3n(Cc3ccccc3F)c12,-,-,-,43,-,-,-,-
CCCC1=C(C(=O)OCC)C(c2ccc(OC)c(C)c2OC)C(C#N)=C(N)O1 (centres undefined),-,-,-,-,-,-,.,.
CC(C)CN(C(=O)COC(=O)c1cc2c(s1)CCC2)C1CCS(=O)(=O)C1 (centres undefined),-,-,-,45.0,-,-,44.4,.
O=C(NCCNC(=O)c1ccc(Cl)cc1Cl)c1ccco1,-,-,-,-,-,-,.,.
O=C1/C(=C\c2ccco2)SC(=S)N1C1CCS(=O)(=O)C1 (centres undefined),-,.,.,-,.,.,.,.
CCN1C(=NCC2CC2)N[C@@H](c2cccc(C(F)(F)F)c2)C(C(=O)OC)=C1C,-,-,-,55.6,-,-,67.3,-
Nc1ccccc1SCc1ccccc1Cl,-,-,-,-,-,-,.,.
C/C(Nc1ccc(Cl)cc1)=C1/CCOC1=O,.,-,-,.,-,-,.,.
CC(Oc1ccc(F)cc1)C(=O)Nc1cc(S(=O)(=O)N2CCCCC2)ccc1N1CCOCC1 (centres undefined),-,-,-,42.2,-,-,-,.
O=C(c1ccc(=O)oc1)N1CCOCC1,-,-,-,95,-,-,84,.
Cc1cccc(NC(=O)/C(C#N)=C\c2cn(CC(=O)O)c3ccccc23)c1,-,-,-,53.2,-,-,-,.
CCN(CC)S(=O)(=O)c1cccc(C(=O)N[C@H](C(=O)NCc2ccc(Cl)cc2)C(C)C)c1,-,-,-,-,-,-,.,.
CCn1c(/C=C/N(C)c2ccccc2)[n+](CC)c2ccc(Cl)cc21,-,-,-,42,-,-,64,-
Cc1ccc(Cl)cc1NC(=O)N[C@@H](CC(C)C)C(=O)O,-,-,-,-,-,-,.,.
Cc1onc(-c2ccccc2)c1C(=O)Nc1ccc(S(=O)(=O)N2CCOCC2)cc1,-,-,-,-,-,-,.,.
SMILES,APOBEC3G inh,CAL PDZ FP-1,CAL PDZ FP-2,A3A deaminase,Keap1-Nrf2 PPI,C-LANA FP,A3A conf,UDG ctr A3A
CCCN(Cc1nnc(-c2ccccc2Cl)o1)C(=O)c1cccc(S(=O)(=O)N2CCOCC2)c1,-,.,-,-,-,-,.,.
COc1ccc2sc(NC(=O)c3ccco3)nc2c1,-,-,-,61,-,-,48,-
O=C(CN1C(=O)COc2ccccc21)Nc1ccccc1F,-,-,-,-,-,-,.,.
CCN(CC)C(=O)c1ncn(C)c1C(=O)N(CC)CC,-,-,-,51,-,-,64,-
CCCC[n+]1c(C)sc2cc(OC)ccc21,-,.,-,65,-,-,66,-
O=C(NCCOc1ccccc1)c1ncn[nH]1,-,-,-,76,-,-,52,-
CC(Oc1ccc(Br)cc1)C(=O)Nc1cc(Cl)ccc1N1CCN(C)CC1 (centres undefined),-,-,-,58,-,-,54,-
Nc1ccc(-c2ccc(N)c(C(=O)O)c2)cc1C(=O)O,-,-,-,48,-,-,37,-
Cc1cc(C(=O)NC(C)CCC(C)C)c2ccccc2n1 (centres undefined),-,-,-,46,-,-,-,.
S=c1[nH]nc(C2CCCCC2)n1/N=C/c1ccccc1,-,-,-,-,-,-,.,.
CCOC(=O)c1sc(NS(=O)(=O)c2ccccc2)nc1C,-,-,-,-,-,-,.,.
Cc1ccc(/C=N/n2c(-c3ccccn3)n[nH]c2=S)o1,-,-,-,-,-,-,.,.
Cc1c2ccccc2cc(Cc2ccccc2)[n+]1C,-,-,-,43,-,-,60,-
O=C(CN1CCN(c2ccccc2)CC1)N1CCc2ccccc21,-,-,-,-,-,-,.,.
CCN1CCN(C(=O)c2ccc(Cl)c(S(=O)(=O)N3CCOCC3)c2)CC1,-,-,-,41,-,-,14,-
CC(=O)c1c(C)nn(CC(=O)NC2CCCN(Cc3ccc(CC(C)C)cc3)C2)c1C (centres undefined),-,-,-,-,-,-,.,.
CCOC(=O)c1c(NC(=O)COC(=O)CNC(=O)c2ccco2)sc(C)c1C,-,-,-,-,-,-,.,.

# From PubChem BioAssay
